Test results taken from paper PMC4876928 (Clinical cancer research : an official journal of the …, 2016).

Experiments:
[1] = Plasma pharmacokinetics in patients; type: in vivo, human; details: for half-life: human, plasma, po
Procedure, shortened: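 Oral test compound was given as a single dose on day 1 (7-day run-in for terminal half-life), then QD from day 8. PPI cohort: rabeprazole 20 mg days 4-7, co-dosed day 8, intensive sampling day 8. Quantified by LC-MS/MS.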

[2] = tested on: phospho-AKT (pAKT) (S473) in platelet-rich plasma; assay: pAKT; type: in vivo, human
Procedure, shortened: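 Patients took oral test compound QD on 21/28 or 28/28 schedules. Total AKT and pAKT (S473) were measured by Meso Scale Discovery immunoassay. Results are percent change in pAKT from baseline.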

[3] = in vitro; weakly basic molecule; cited from earlier work

With `Cc1c(CN2CCN(C(=O)[C@H](C)O)CC2)sc2c(N3CCOCC3)nc(-c3cnc(N)nc3)nc12` [apitolisib] the half-life ([1]; mean terminal elimination half-life, patients) was 678 min, the half-life ([1]; terminal elimination half-life, range, patients) was 196 to 2720 min and the “time of peak mean plasma concentration after dose” value ([1]; oral, patients) was 1 to 2 h. The “impact of PPI on apitolisib PK” value ([1]; rabeprazole 20 mg daily for 5 days, 6 patients) was “no significant impact”, the accumulation ([1]; repeated QD doses) was “less than 1.2” and the “sustained pAKT inhibition” value ([2]; 40 mg 28/28) was > 90%. The “doses with target modulation” value ([2]; in vivo) was ≥ 16 mg, the “suppression of phosphorylated serine-473 AKT levels” value ([2]; platelet-rich plasma, within 4 hours, MTD 50 mg) was ≥ 90% and the drug solubility [3] was “pH-dependent drug solubility”.
